Measurements published in ChEMBL document CHEMBL3774372, “Design, physico-chemical properties and biological evaluation of some new N-[(phenoxy)alkyl]- and N-{2-[2-(phenoxy)ethoxy]ethyl}aminoalkanols as anticonvulsant agents” (Bioorg Med Chem, 2016).
The source made the active and inactive calls.

Tests used:
Vibrio harveyi [1] = experiment: Mutagenicity in Vibrio harveyi BB7M assessed as number of colonies after 48 hrs (reference value: 13 to 14 no_unit); assay type: ADME, organism-based; conditions: in vivo
In short: (§1)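 Vibrio harveyi mutagenicity test: test compound was added to exponentially growing cultures (A600 = 0.1, 30 °C) and grown to OD600 0.3–0.4. Then 5 × 10^6 cells were plated on BOSS agar with neomycin (final 100 µg/mL) and incubated 48 h at 30 °C. Neomycin-resistant colonies were counted. Triplicate; controls were water, DMSO and NQNO 40 ng/mL.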

Mus musculus [2] = experiment: Neurotoxicity in mouse at 300 mg/kg, ip after 0.5 hrs by rotarod test; assay type: toxicity, organism-based; conditions: in vivo
In short: (§2)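 Mice were dosed ip with compound suspended in 0.5% methylcellulose. Rotarod: a 1 in. knurled rod turning at 6 rpm. Neurotoxicity was scored as failure to stay on the rod for at least 1 min in each of three trials. Results are given as the number of animals affected out of the number tested.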

Vibrio harveyi [3] = experiment: Antimutagenic activity against Vibrio harveyi BB7M assessed as inhibition of NQNO-induced mutagenicity after 48 hrs; assay type: functional
In short: (§3)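 V. harveyi cultures grown exponentially to A600 0.1 at 30 °C, exposed to test compound for 15 min, then to NQNO, and grown on to A600 0.3–0.4. 5 × 10⁶ cells plated on BOSS agar with neomycin (100, final). Neomycin-resistant colonies counted after 48 h at 30 °C. Result given as % inhibition of NQNO mutagenicity; three independent repeats.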

Mus musculus [4] = experiment: Neurotoxicity in mouse at 30 mg/kg, ip after 0.5 hrs by rotarod test; assay type: toxicity, organism-based; conditions: in vivo; in short: as §2
Vibrio harveyi [5] = experiment: Mutagenicity in Vibrio harveyi BB7XM assessed as number of colonies after 48 hrs (reference value: 14 no_unit); assay type: ADME, organism-based; conditions: in vivo; in short: as §1
Mus musculus [6] = experiment: Anticonvulsant activity in mouse assessed as protection against subcutaneous pentylenetetrazol-induced seizures at 30 mg/kg, ip measured after 0.5 hrs; assay type: functional, organism-based
In short: (§4)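 Mice dosed ip as 0.5% methylcellulose suspension; pentylenetetrazole 85 mg/kg in 0.9% NaCl injected subcutaneously into posterior midline, animals watched at least 30 min. Protection = no threshold seizure (single clonic spasm episode lasting ≥5 s); scored protected/tested.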

Vibrio harveyi [7] = experiment: Mutagenicity in Vibrio harveyi BB7X assessed as number of colonies after 48 hrs (reference value: 15 to 16 no_unit); assay type: ADME, organism-based; conditions: in vivo; in short: as §1
Vibrio harveyi [8] = experiment: Antimutagenic activity against Vibrio harveyi BB7XM assessed as inhibition of NQNO-induced mutagenicity after 48 hrs; assay type: functional; in short: as §3
Vibrio harveyi [9] = experiment: Antimutagenic activity against Vibrio harveyi BB7 assessed as inhibition of NQNO-induced mutagenicity after 48 hrs; assay type: functional; in short: as §3
Mus musculus [10] = experiment: Neurotoxicity in mouse at 10 mg/kg, ip after 0.5 hrs by rotarod test; assay type: toxicity, organism-based; conditions: in vivo; in short: as §2
Mus musculus [11] = experiment: Neurotoxicity in mouse at 30 mg/kg, ip after 4 hrs by rotarod test; assay type: toxicity, organism-based; conditions: in vivo; in short: as §2
Vibrio harveyi [12] = experiment: Antimutagenic activity against Vibrio harveyi BB7X assessed as inhibition of NQNO-induced mutagenicity after 48 hrs; assay type: functional; in short: as §3
Mus musculus [13] = experiment: Anticonvulsant activity in mouse assessed as protection against maximal electric shock-induced seizures at 3 mg/kg, ip measured after 0.5 hrs; assay type: functional, organism-based
In short: (§5)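 Mice dosed ip with suspension in 0.5% methylcellulose; maximal electroshock applied at the listed time after dosing. Protection = abolition of hindlimb tonic extension component of seizure; reported as animals protected/animals tested.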

Mus musculus [14] = experiment: Anticonvulsant activity in mouse assessed as protection against maximal electric shock-induced seizures at 30 mg/kg, ip measured after 4 hrs; assay type: functional, organism-based; in short: as §5
Vibrio harveyi [15] = experiment: Mutagenicity in Vibrio harveyi BB7 assessed as number of colonies after 48 hrs (reference value: 13 to 14 no_unit); assay type: ADME, organism-based; conditions: in vivo; in short: as §1
Mus musculus [16] = experiment: Neurotoxicity in mouse at 100 mg/kg, ip after 4 hrs by rotarod test; assay type: toxicity, organism-based; conditions: in vivo; in short: as §2
Mus musculus [17] = experiment: Anticonvulsant activity in mouse assessed as protection against maximal electric shock-induced seizures at 10 mg/kg, ip measured after 4 hrs; assay type: functional, organism-based; in short: as §5
Mus musculus [18] = experiment: Anticonvulsant activity in mouse assessed as protection against subcutaneous pentylenetetrazol-induced seizures at 30 mg/kg, ip measured after 4 hrs; assay type: functional, organism-based; in short: as §4
Mus musculus [19] = experiment: Anticonvulsant activity in mouse assessed as protection against maximal electric shock-induced seizures at 3 mg/kg, ip measured after 4 hrs; assay type: functional, organism-based; in short: as §5
Mus musculus [20] = experiment: Neurotoxicity in mouse at 3 mg/kg, ip after 4 hrs by rotarod test; assay type: toxicity, organism-based; conditions: in vivo
Mus musculus [21] = experiment: Anticonvulsant activity in mouse assessed as protection against maximal electric shock-induced seizures at 100 mg/kg, ip measured after 4 hrs; assay type: functional, organism-based; in short: as §5
Mus musculus [22] = experiment: Neurotoxicity in mouse at 10 mg/kg, ip after 4 hrs by rotarod test; assay type: toxicity, organism-based; conditions: in vivo
Mus musculus [23] = experiment: Anticonvulsant activity in mouse assessed as protection against maximal electric shock-induced seizures at 30 mg/kg, ip measured after 0.5 hrs; assay type: functional, organism-based; in short: as §5
Mus musculus [24] = experiment: Neurotoxicity in mouse at 3 mg/kg, ip after 0.5 hrs by rotarod test; assay type: toxicity, organism-based; conditions: in vivo; in short: as §2
Mus musculus [25] = experiment: Anticonvulsant activity in mouse assessed as protection against maximal electric shock-induced seizures at 10 mg/kg, ip measured after 0.5 hrs; assay type: functional, organism-based; in short: as §5

## CC[C@H](CO)NCCOCCOc1c(C)cccc1C
Vibrio harveyi [1]
  Activity: 20
Mus musculus [2]
  Activity: Toxic
Vibrio harveyi [3]
  inhibition (INH): 55%
Mus musculus [4]
  Activity: Non-toxic
Vibrio harveyi [5]
  Activity: 27
Mus musculus [6]
  Activity: inactive
Vibrio harveyi [7]
  Activity: 26
Vibrio harveyi [8]
  inhibition (INH): 30%
Vibrio harveyi [9]
  inhibition (INH): 81%
Mus musculus [10]
  Activity: Non-toxic
Mus musculus [11]
  Activity: Non-toxic
Vibrio harveyi [12]
  inhibition (INH): 56%
Mus musculus [13]
  Activity: inactive
Mus musculus [14]
  Activity: inactive
Vibrio harveyi [15]
  Activity: 20
Mus musculus [16]
  Activity: Non-toxic
Mus musculus [17]
  Activity: inactive
Mus musculus [18]
  Activity: inactive
Mus musculus [19]
  Activity: inactive
Mus musculus [20]
  Activity: Non-toxic
Mus musculus [21]
  Activity: inactive
Mus musculus [22]
  Activity: Non-toxic
Mus musculus [23]
  Activity: Active
Mus musculus [24]
  Activity: Non-toxic
Mus musculus [25]
  Activity: inactive
